This is an account of results in ChEMBL document CHEMBL1123427, “Synthesis of thyrotropin-releasing hormone analogues. 2. Tripeptides structurally greatly differing from TRH with high central nervous system activity” (1986).

Usually ED50 stands for the dose at which the effect has come halfway, by size or by number of responders. In general, inhibition in vivo refers to the change of the read-out against control, counted positive when it falls. A higher inhibition in vivo goes with strong suppression.

The species entered for assay [1] is Rattus norvegicus. Briefly: Thyrotropin releasing activity (TSH) was evaluated by measuring the TSH response to the compound by radioimmunoassay in two doses in the rat. The format is functional. The method, boiled down: (§1)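 Rat two-point assay at 1 and 10 μg. TSH response is measured by radioimmunoassay. Compounds are dissolved in physiological saline (5 mL/kg), and controls receive the same volume of saline. n = 10 animals per treatment. Significance is given as p < 0.01 and p < 0.001.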

For another assay, the species on record is Mus musculus. Briefly: Reduction of hexobarbital induced sleeping time in mice. It is filed as functional.
The species named for assay [2] is Rattus norvegicus. Briefly: Dose that inhibited cataleptic effect of haloperidol in rat by 50%. The format is functional.
Assay [3] deals with Rattus norvegicus. Briefly: Ability of 80 mg/kg to inhibit the cataleptic effect of haloperidol in rat. It is filed as functional.
The species named for assay [4] is Rattus norvegicus. Briefly: Thyrotropin releasing activity (TSH) was evaluated by measuring the TSH response to the compound by radioimmunoassay in two doses in the rat; np denotes Slightly significant but not parallel TSH response to the lower and upper dose s used. It is filed as functional, organism-based. The method, boiled down:
as §1

Assay [5] concerns Rattus norvegicus. Briefly: Ability of 80 mg/kg to inhibit the cataleptic effect of haloperidol in rat; Potentiating effect. It is filed as functional, organism-based. Set-up: dose 80 mg/kg. To be noted: at 80 mg/kg.
Assay [6] is filed under the species Rattus norvegicus. Briefly: Doses that inhibited cataleptic effect of haloperidol in rat by 50%. It is filed as functional.

Residues, ends and D or L forms follow the SMILES beside them.

In turn, `CCC[C@H](NC(=O)[C@@H]1CCCC(=O)N1)C(=O)N1CCC[C@H]1C(N)=O` came in with an Activity in the assay filed under Rattus norvegicus [1] of 0%. Moreover, in the assay listed under Mus musculus, the Sleeping time worked out at 19.7 min. In the assay filed under Rattus norvegicus [2], this compound yielded an ED50 of 10.6 mg/kg.
On the same counts, the results for `CC(C)C[C@H](NC(=O)[C@@H]1CCC(=O)N1)C(=O)N1CCCC[C@H]1C(N)=O` (HELM PEPTIDE1{[Glp].L.[O=C([C@@H]1CCCCN1[*:1])[*:2]].[am]}$$$$V2.0) are 7.2%, 16.6 min and 38.5 mg/kg.
In the assay on Rattus norvegicus [3], `CC(C)C[C@H](NC(=O)[C@@H]1CCCN1)C(=O)N1CCC[C@H]1C(N)=O` (H-Pro-Leu-Pro-NH2) had an inhibition in vivo at 80 mg/kg of 0%. Moreover, the Sleeping time in the assay filed under Mus musculus is on record as 65.6 min. Besides, the Activity result in the assay filed under Rattus norvegicus [4] is recorded as “Slightly significant but not parallel”.
For `CCC[C@H](NC(=O)[C@@H]1CCCC(=O)N1)C(=O)N1CSC[C@@H]1C(N)=O`, the Activity entry in the assay filed under Rattus norvegicus [4] is “Slightly significant but not parallel”.
With `CCC[C@H](NC(=O)[C@@H]1CCCC(=O)N1)C(=O)N1CSC[C@H]1C(N)=O`, the Sleeping time in the assay filed under Mus musculus was found to be 23.6 min. The ED50 in the assay filed under Rattus norvegicus [2] came to 60.3 mg/kg.
Turning to `NC(=O)[C@@H]1CCCN1C(=O)[C@H](Cc1c[nH]cn1)NC(=O)[C@@H]1CCC(=O)N1` [PROTIRELIN], 80 mg/kg produced 40% inhibition in vivo with Rattus norvegicus [3]. In addition, the Activity in the assay listed under Rattus norvegicus [1] came out at 100%. In addition, the Sleeping time in the assay listed under Mus musculus is on record as 24.8 min.
`CC(=O)N1CCC[C@H]1C(=O)N[C@@H](CC(C)C)C(=O)N1CCC[C@H]1C(N)=O` (Ac-Pro-Leu-Pro-NH2): at 80 mg/kg the inhibition in vivo in the assay with Rattus norvegicus [3] was 0%. The compound also showed a Sleeping time in the assay filed under Mus musculus of 37.6 min.
For the compound `CCC[C@H](NC(=O)[C@@H]1CCC(=O)N1)C(=O)N[C@H](C(N)=O)[C@@H](C)CC` (HELM PEPTIDE1{[Glp].[Nva].I.[am]}$$$$V2.0), in the assay with Rattus norvegicus [5], the inhibition result was “Potentiating effect”. In the assay listed under Rattus norvegicus [1], the Activity came to 0%. Further, in the assay listed under Mus musculus, the Sleeping time is recorded as 47.7 min.
`CC(C)C[C@H](NC(=O)[C@@H]1CCC(=O)N1)C(=O)NCC(N)=O` (HELM PEPTIDE1{[Glp].L.G.[am]}$$$$V2.0): 80 mg/kg produced 0% inhibition in vivo with Rattus norvegicus [3]. The compound further gave a Sleeping time in the assay filed under Mus musculus of 35.8 min.
In the assay on Rattus norvegicus [3], `CCC[C@H](NC(=O)[C@@H]1CCC(=O)N1)C(=O)N[C@@H](CC(C)C)C(N)=O` (HELM PEPTIDE1{[Glp].[Nva].L.[am]}$$$$V2.0) registered an inhibition in vivo at 80 mg/kg of 20%. In addition, the Activity in the assay filed under Rattus norvegicus [1] is reported as 0%. Further, in the assay listed under Mus musculus, the Sleeping time was found to be 43 min.
As for `CCC[C@H](NC(=O)[C@@H]1CCC(=O)N1)C(=O)N1CSC[C@H]1C(N)=O` (HELM PEPTIDE1{[Glp].[Nva].[O=C([C@@H]1CSCN1[*:1])[*:2]].[am]}$$$$V2.0), the Activity in the assay filed under Rattus norvegicus [1] worked out at 0%. The Sleeping time in the assay listed under Mus musculus is 26.4 min. For the same compound, the ED50 in the assay listed under Rattus norvegicus [2] amounted to 56 mg/kg.
Regarding `CC(C)C[C@H](NC(=O)[C@@H]1CCC(=O)O1)C(=O)N1CCC[C@H]1C(N)=O`, the inhibition in vivo at 80 mg/kg in the assay on Rattus norvegicus [3] stood at 40%. The compound also displayed a Sleeping time in the assay listed under Mus musculus of 36.8 min.
For the compound `CC(C)C[C@H](NC(=O)[C@@H]1CCC(=O)N1)C(=O)N1CCCC[C@H]1C(=O)O` (HELM PEPTIDE1{[Glp].L.[O=C(O)[C@@H]1CCCCN1[*:1]]}$$$$V2.0), the inhibition in vivo at 80 mg/kg with Rattus norvegicus [3] is 20%. Also, the Sleeping time in the assay filed under Mus musculus was 33.3 min. The Activity entry in the assay filed under Rattus norvegicus [4] is “Slightly significant but not parallel”.
Consider `CC(C)C[C@H](NC(=O)[C@@H]1CCC(=O)N1)C(=O)N1CSC[C@H]1C(N)=O` (HELM PEPTIDE1{[Glp].L.[O=C([C@@H]1CSCN1[*:1])[*:2]].[am]}$$$$V2.0), for which the Activity in the assay listed under Rattus norvegicus [1] was determined as 0%. The same compound yielded a Sleeping time in the assay listed under Mus musculus of 17.2 min. Further, the ED50 in the assay listed under Rattus norvegicus [2] was determined as 31.4 mg/kg.
In the assay on Rattus norvegicus [3], `CC(C)C[C@H](NC(=O)[C@@H]1CSCN1)C(=O)N1CCC[C@H]1C(N)=O` (HELM PEPTIDE1{[O=C([C@@H]1CSCN1)[*:2]].L.P.[am]}$$$$V2.0) came in with an inhibition in vivo at 80 mg/kg of 0%. Moreover, the Activity in the assay listed under Rattus norvegicus [1] came out at 0%. The compound further registered a Sleeping time in the assay filed under Mus musculus of 35 min.
For the compound `CC(C)C[C@H](NC(=O)[C@@H]1CCCC(=O)N1)C(=O)N1CCC[C@H]1C(N)=O` [POSATIRELIN], in the assay listed under Rattus norvegicus [1], the Activity was 2.7%. The compound also registered a Sleeping time in the assay listed under Mus musculus of 16.4 min. In addition, the ED50 in the assay filed under Rattus norvegicus [6] is 23.5 mg/kg.
As for `CC(C)C[C@H](NC(=O)[C@@H]1CNC(=O)N1)C(=O)N1CCC[C@H]1C(N)=O`, the inhibition in vivo at 80 mg/kg in the assay on Rattus norvegicus [3] came to 40%. The Activity in the assay listed under Rattus norvegicus [1] is 0%. This compound yielded a Sleeping time in the assay filed under Mus musculus of 25.8 min.
The matching figures for `CCC[C@H](NC(=O)[C@@H]1CCC(=O)N1)C(=O)N[C@H](CCSC)C(N)=O`: 20%, 0% and 46.1 min.
